Reference: ChEMBL document CHEMBL1649152, “Pharmacokinetics of hydroxychloroquine and its clinical implications in chemoprophylaxis against malaria caused by Plasmodium vivax” (Antimicrob Agents Chemother, 2009)
The source made the active and inactive calls. The rule behind the calls is not given here.

What was measured:
Homo sapiens [1] = experiment: Ratio of AUC for bisdesethylchloroquine level to AUC for compound in healthy human at 400 mg, po administered as single dose; assay type: ADME, organism-based; conditions: in vivo
In short: (§1)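 Six healthy volunteers in study Ia, fasted from 10 h before to 4 h after dosing, sampled serially up to 314 h. Plasma was stored at –70°C, ether-extracted from ammonia-alkalinised plasma with an internal standard, and assayed by C18 RP-HPLC with fluorescence (ex 320/em 370 nm). Calibration was 10–2,000 ng/ml for parent and 5–200 ng/ml for DCQ/BDCQ. Metabolite and parent AUCs came from noncompartmental linear-log trapezoidal analysis with λz extrapolation to infinity.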

[2] = Apparent peripheral distribution volume in healthy human at 400 mg, po administered as single dose; assay type: ADME, organism-based; conditions: in vivo, read-out: Vz/F
Homo sapiens [3] = experiment: AUC (infinity) in healthy human assessed as desethylchloroquine level at 400 mg, po administered as single dose; assay type: ADME, organism-based, Plasma; parameters: dose 400 mg, route oral, time infinity; conditions: in vivo
In short: (§2)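 Six healthy subjects (study Ia), fasted from 10 h before to 4 h after the oral dose; serial plasma sampled up to 314 h. Plasma extracted with diethyl ether, then reversed-phase HPLC on a C18 column with fluorescence detection (ex 320/em 370 nm). Noncompartmental analysis: Cmax and Tmax observed; terminal t1/2 = ln2/λz; AUC by linear-log trapezoidal, AUCinf extrapolated.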

Homo sapiens [4] = experiment: Cmax in healthy human plasma assessed as desethylchloroquine level at 400 mg, po administered as single dose; assay type: ADME, organism-based; parameters: dose 400 mg, route oral; conditions: in vivo; in short: as §2
Homo sapiens [5] = experiment: Terminal half life in healthy human assessed as bisdesethylchloroquine level at 400 mg, po administered as single dose; assay type: ADME, organism-based; conditions: in vivo; in short: as §2
[6] = AUC (last) in healthy human at 400 mg, po administered as single dose; assay type: ADME, organism-based; parameters: dose 400 mg, time 0 - last, route oral; conditions: plasma; in short: as §2
Homo sapiens [7] = experiment: Tmax in healthy human assessed as desethylchloroquine level at 400 mg, po administered as single dose; assay type: ADME, organism-based; conditions: in vivo; in short: as §2
Homo sapiens [8] = experiment: AUC (infinity) in healthy human assessed as bisdesethylchloroquine level at 400 mg, po administered as single dose; assay type: ADME, organism-based, Plasma; parameters: dose 400 mg, time infinity, route oral; conditions: in vivo; in short: as §2
Homo sapiens [9] = experiment: Ratio of AUC for desethylchloroquine level to AUC for compound in healthy human at 400 mg, po administered as single dose; assay type: ADME, organism-based; conditions: in vivo; in short: as §1
Homo sapiens [10] = experiment: AUC (last) in healthy human assessed as bisdesethylchloroquine level at 400 mg, po administered as single dose; assay type: ADME, organism-based, Plasma; parameters: dose 400 mg, route oral, time 0 - last; conditions: in vivo; in short: as §2
Homo sapiens [11] = experiment: Terminal half life in healthy human assessed as desethylchloroquine level at 400 mg, po administered as single dose; assay type: ADME, organism-based; conditions: in vivo; in short: as §2
[12] = Apparent oral clearance in healthy human at 400 mg, po administered as single dose; assay type: ADME, organism-based; conditions: in vivo
[13] = Terminal half life in healthy human at 400 mg, po administered as single dose; assay type: ADME, organism-based; conditions: in vivo, read-out: beta t1/2 (converted); in short: as §2
[14] = Tmax in healthy human at 400 mg, po administered as single dose; assay type: ADME, organism-based; conditions: in vivo; in short: as §2
Homo sapiens [15] = experiment: Cmax in healthy human plasma assessed as bisdesethylchloroquine level at 400 mg, po administered as single dose; assay type: ADME, organism-based; parameters: dose 400 mg, route oral; conditions: in vivo; in short: as §2
Homo sapiens [16] = experiment: Tmax in healthy human assessed as bisdesethylchloroquine level at 400 mg, po administered as single dose; assay type: ADME, organism-based; conditions: in vivo; in short: as §2
Homo sapiens [17] = experiment: AUC (last) in healthy human assessed as desethylchloroquine level at 400 mg, po administered as single dose; assay type: ADME, organism-based, Plasma; parameters: dose 400 mg, time 0 - last, route oral; conditions: in vivo; in short: as §2
Plasmodium vivax = experiment: Antimalarial activity against Plasmodium vivax infected in patient assessed as prophylaxis at 400 mg, po once a week
[18] = Cmax in healthy human plasma at 400 mg, po administered as single dose; assay type: ADME, organism-based; parameters: dose 400 mg, route oral; in short: as §2
[19] = AUC (infinity) in healthy human at 400 mg, po administered as single dose; assay type: ADME, organism-based; parameters: dose 400 mg, time infinity, route oral; conditions: plasma; in short: as §2

CCN(CCO)CCCC(C)Nc1ccnc2cc(Cl)ccc12 (stereo not given) [HYDROXYCHLOROQUINE]
Ratio (Homo sapiens [1]): 0.63
Vd/F [2]: 2850 L
AUC (Homo sapiens [3]): 37.7 µM·h
Cmax (Homo sapiens [4]): 60 nM
beta t1/2 (Homo sapiens [5]): 241 h
AUC(0-t) [6]: 75.4 µM·h
Tmax (Homo sapiens [7]): 6.1 h
AUC (Homo sapiens [8]): 53.6 µM·h
Ratio (Homo sapiens [9]): 0.39
AUC (Homo sapiens [10]): 34 µM·h
beta t1/2 (Homo sapiens [11]): 549.9 h
CL/F [12]: 200 mL/min
half-life [13]: 172 h
Tmax [14]: 2.4 h
Cmax (Homo sapiens [15]): 360 nM
Tmax (Homo sapiens [16]): 72.8 h
AUC (Homo sapiens [17]): 12.2 µM·h
Activity (Plasmodium vivax): inactive
Cmax [18]: 1220 nM
AUC(0-inf) [19]: 102 µM·h
